Assay results published in ChEMBL document CHEMBL4477193, “The Natural Product Essramycin and Three of Its Isomers Are Devoid of Antibacterial Activity” (J Nat Prod, 2016).
Active and inactive are the calls of the source.

What was measured:
Type in all cases: functional, organism-based
Acinetobacter baumannii = assay: Antibacterial activity against Acinetobacter baumannii ATCC 17961 up to 128 ug/ml after 16 to 20 hrs by broth microdilution assay
Summary of the method: (§1)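 MIC testing across a concentration series whose top concentration was 128 μg/mL. The E. faecium strain is NCTC 7171 (ATCC 19734). The testing method follows an earlier report.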

Klebsiella aerogenes = assay: Antibacterial activity against Enterobacter aerogenes ATCC 35029 up to 128 ug/ml after 16 to 20 hrs by broth microdilution assay; summary of the method: as §1
Staphylococcus aureus = assay: Antibacterial activity against Staphylococcus aureus ATCC 29213 up to 128 ug/ml after 16 to 20 hrs by broth microdilution assay; summary of the method: as §1
Enterococcus faecium = assay: Antibacterial activity against Enterococcus faecium ATCC 19734 up to 128 ug/ml after 16 to 20 hrs by broth microdilution assay; summary of the method: as §1
Escherichia coli = assay: Antibacterial activity against Escherichia coli ATCC 25922 up to 128 ug/ml after 16 to 20 hrs by broth microdilution assay; summary of the method: as §1
Klebsiella pneumoniae = assay: Antibacterial activity against Klebsiella pneumoniae ATCC 700603 up to 128 ug/ml after 16 to 20 hrs by broth microdilution assay; summary of the method: as §1
Pseudomonas aeruginosa = assay: Antibacterial activity against Pseudomonas aeruginosa ATCC 27853 up to 128 ug/ml after 16 to 20 hrs by broth microdilution assay; summary of the method: as §1

Measured: Activity

Cc1cc(=O)[nH]c2nnc(CC(=O)c3ccccc3)n12
inactive: all assays above

Cc1cc(=O)[nH]c2nc(CC(=O)c3ccccc3)nn12
inactive: all assays above

Cc1cc(=O)n2c(CC(=O)c3ccccc3)nnc2[nH]1
inactive: all assays above

Cc1cc(=O)n2nc(CC(=O)c3ccccc3)nc2[nH]1
inactive: all assays above
